Assay results: article PMC8865373 (Biochemistry, 2021)
Where a SMILES comes first, the peptide text is derived from it. Where no end group is shown, it is not given here. [ ]: non-standard residue; d: D form. pS = N[C@@H](COP(=O)(O)O)C(=O)O

Key:
[1] = biological target: T1, TAZ2 domain of CBP (residues 1764–1855) (Mus musculus, UniProt P45481); experiment: Fluorescence anisotropy competition with Alexa594-labeled E7; assay type: binding; conditions: ratio of fluorescence anisotropy competition KDs
T1 sequence (P45481 1764-1855): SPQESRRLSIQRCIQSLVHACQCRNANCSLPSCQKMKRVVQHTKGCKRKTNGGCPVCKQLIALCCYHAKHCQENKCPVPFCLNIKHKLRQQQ
In short: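 Tracer: Alexa Fluor 594-labelled E7(1–51) C24A/A50C (dye at position 50), 20 nM, in 20 mM Tris, 50 mM NaCl, 1 mM DTT, pH 7.0. It was pre-bound to 0.8 μM TAZ2 (>90% saturation). Unlabelled E7 peptides were titrated in and the anisotropy decrease read at 590/617 nm. Apparent KD came from a competition fit using the tracer KD from direct TAZ2 titration.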

TAZ2 = conditions: doubly-phosphorylated peptide; fluorescence anisotropy and NMR spectroscopy; cited from earlier work

CC(C)C[C@H](NC(=O)[C@H](CCC(N)=O)NC(=O)[C@H](CCC(=O)O)NC(=O)[C@H](Cc1ccc(O)cc1)NC(=O)[C@H](CS)NC(=O)[C@H](Cc1ccc(O)cc1)NC(=O)[C@H](CC(C)C)NC(=O)[C@H](CC(=O)O)NC(=O)[C@@H](NC(=O)[C@@H](NC(=O)[C@@H](N)CCC(=O)O)[C@@H](C)O)[C@@H](C)O)C(=O)N[C@@H](CC(N)=O)C(=O)N[C@@H](CC(=O)O)C(=O)N[C@@H](CO)C(=O)N[C@@H](CO)C(=O)N[C@@H](CCC(=O)O)C(=O)N[C@@H](CCC(=O)O)C(=O)N[C@@H](CCC(=O)O)C(=O)N[C@@H](CC(=O)O)C(=O)N[C@@H](CCC(=O)O)C(=O)O [CR2(18–37)] (H-ETTDLYCYEQLNDSSEEEDE-OH)
KD of CR2 relative to the preceding CR1 motif (stronger) [1]: seven-fold

ppE7(1–51): doubly-phosphorylated (S31, S32) HPV16 E7(1–51) peptide (MHGDTPTLHEYMLDLQPETTDLYCYEQLND[pS][pS]EEEDEIDGPAGQAEPDRAH)
binding affinity for TAZ2 (TAZ2): low nanomolar range
